Tests used:
[1] = target: T1, CYP3A4 (Homo sapiens, UniProt P08684); experiment: Time dependent inhibition of CYP3A4 in human liver microsomes using testosterone as substrate at 10 uM preincubated for 30 mins by LC-MS-MS analysis relative to control; type: ADME, Microsome; conditions: probe testosterone, read-out: TDI
Procedure, shortened: (§1)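 CYP3A4 metabolism of testosterone was measured after 0 or 30 min preincubation of enzyme with test article at the indicated concentration. Activity lost via preincubation, relative to the zero-minute control with the same inhibitor, was the end point. 6β-OH testosterone was detected by LC-MS/MS with cortisone as internal standard.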

[2] = Volume of distribution at steady state in dog; type: ADME, organism-based, Canis lupus familiaris; conditions: in vivo, read-out: Vdss
[3] = Oral bioavailability in rat; type: ADME, organism-based; conditions: in vivo
[4] = Plasma clearance in rat; type: ADME, organism-based
[5] = Oral bioavailability in dog; type: ADME, organism-based, Canis lupus familiaris; conditions: in vivo
[6] = Plasma clearance in dog; type: ADME, organism-based, Canis lupus familiaris
[7] = target: Voltage-gated inwardly rectifying potassium channel KCNH2 (Homo sapiens, UniProt Q12809); experiment: Inhibition of human ERG
Voltage-gated inwardly rectifying potassium channel KCNH2, sequence (Q12809 whole entry): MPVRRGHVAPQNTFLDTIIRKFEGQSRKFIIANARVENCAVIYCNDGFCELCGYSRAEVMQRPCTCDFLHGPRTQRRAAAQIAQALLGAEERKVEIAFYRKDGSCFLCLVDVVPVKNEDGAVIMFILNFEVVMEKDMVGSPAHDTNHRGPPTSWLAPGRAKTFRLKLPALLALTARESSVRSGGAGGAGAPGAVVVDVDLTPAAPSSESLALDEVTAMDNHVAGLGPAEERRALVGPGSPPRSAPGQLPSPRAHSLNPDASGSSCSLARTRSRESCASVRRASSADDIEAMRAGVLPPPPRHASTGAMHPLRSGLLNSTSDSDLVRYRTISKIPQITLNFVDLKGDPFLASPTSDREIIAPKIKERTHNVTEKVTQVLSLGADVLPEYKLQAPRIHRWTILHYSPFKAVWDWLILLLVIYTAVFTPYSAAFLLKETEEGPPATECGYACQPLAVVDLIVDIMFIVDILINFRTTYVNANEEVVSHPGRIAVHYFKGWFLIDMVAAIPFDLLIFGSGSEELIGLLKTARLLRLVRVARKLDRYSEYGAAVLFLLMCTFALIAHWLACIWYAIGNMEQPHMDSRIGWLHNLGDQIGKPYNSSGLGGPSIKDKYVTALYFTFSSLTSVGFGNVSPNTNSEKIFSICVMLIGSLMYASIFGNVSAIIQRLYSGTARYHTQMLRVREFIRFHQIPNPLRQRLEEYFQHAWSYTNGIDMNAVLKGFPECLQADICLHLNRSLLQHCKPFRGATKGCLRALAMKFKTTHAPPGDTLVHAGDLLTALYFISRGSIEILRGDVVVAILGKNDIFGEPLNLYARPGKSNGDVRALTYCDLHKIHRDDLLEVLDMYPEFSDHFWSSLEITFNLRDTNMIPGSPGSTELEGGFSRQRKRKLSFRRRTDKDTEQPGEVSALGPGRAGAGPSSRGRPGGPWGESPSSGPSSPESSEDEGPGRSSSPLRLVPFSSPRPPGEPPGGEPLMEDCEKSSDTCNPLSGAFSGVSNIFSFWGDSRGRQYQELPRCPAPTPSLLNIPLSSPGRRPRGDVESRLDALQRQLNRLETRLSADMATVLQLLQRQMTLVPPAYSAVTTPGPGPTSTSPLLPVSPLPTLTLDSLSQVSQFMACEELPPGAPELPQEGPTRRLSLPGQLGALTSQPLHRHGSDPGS

[8] = Volume of distribution at steady state in rat; type: ADME, organism-based; conditions: in vivo, read-out: Vdss
[9] = Half life in rat; type: ADME, organism-based; conditions: in vivo
[10] = Half life in dog; type: ADME, organism-based, Canis lupus familiaris; conditions: in vivo
[11] = target: T1, CYP3A4; experiment: Inhibition of CYP3A4 in human liver microsomes using testosterone as substrate at 10 uM by LC-MS-MS analysis relative to control; type: ADME, Microsome; conditions: probe testosterone
[12] = target: Cytochrome P450 3A4 (Homo sapiens, UniProt P08684); experiment: Time dependent inhibition of CYP3A4 in human liver microsomes using testosterone as substrate by LC-MS-MS analysis relative to control; type: ADME, Microsome; procedure, shortened: as §1
Cytochrome P450 3A4, sequence (P08684 whole entry): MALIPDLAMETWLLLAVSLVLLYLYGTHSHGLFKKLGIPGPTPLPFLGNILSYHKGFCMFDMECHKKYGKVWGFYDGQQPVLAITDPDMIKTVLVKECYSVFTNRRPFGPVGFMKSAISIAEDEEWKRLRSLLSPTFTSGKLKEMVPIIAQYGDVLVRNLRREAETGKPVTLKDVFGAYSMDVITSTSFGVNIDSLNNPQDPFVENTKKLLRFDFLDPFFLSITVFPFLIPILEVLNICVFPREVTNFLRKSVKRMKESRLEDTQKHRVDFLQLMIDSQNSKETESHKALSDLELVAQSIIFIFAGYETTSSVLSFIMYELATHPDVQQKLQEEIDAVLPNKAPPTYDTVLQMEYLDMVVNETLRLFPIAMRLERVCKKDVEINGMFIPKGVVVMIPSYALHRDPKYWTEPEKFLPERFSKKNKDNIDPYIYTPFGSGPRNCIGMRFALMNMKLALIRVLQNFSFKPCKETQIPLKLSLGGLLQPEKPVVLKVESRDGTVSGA

T1 sequence (P08684 whole entry): as above

| inhibition at 30 min, 10 µM [1] | inhibition at 10 µM [11] | Structure (SMILES) | further results |
| --- | --- | --- | --- |
| 30% | – | CN(C)S(=O)(=O)Nc1ccc2ccc3ncc(-c4cnn(C)c4)cc3c(=O)c2c1 | Vd [2]: 3.5 L/kg; bioavailability [3]: 24%; clearance [4]: 40 mL/min/kg; bioavailability [5]: 16%; clearance [6]: 57 mL/min/kg; inhibition (INH) [7]: Not Active; Vd [8]: 2.5 L/kg; half-life [9]: 42 min; half-life [10]: 48 min |
| 1% | 29% | Cn1cc(-c2cnc3ccc4ccc(CS(=O)(=O)NCC5CCCCN5)cc4c(=O)c3c2)cn1 (centres undefined) | – |
| 14% | 23% | Cn1cc(-c2cnc3ccc4ccc(CS(=O)(=O)NCc5cccnn5)cc4c(=O)c3c2)cn1 | – |
| – | – | Cn1cc(-c2cnc3ccc4ccc(CC(=O)NCc5ccccn5)cc4c(=O)c3c2)cn1 | TDI [12]: < 10% |
| 20% | 27% | Cn1cc(-c2cnc3ccc4ccc(CS(=O)(=O)N[C@@H]5CCCC[C@@H]5N)cc4c(=O)c3c2)cn1 | – |
| 5% | 22% | Cc1nccc(CNS(=O)(=O)Cc2ccc3ccc4ncc(-c5cnn(C)c5)cc4c(=O)c3c2)n1 | – |
| 30% | 30% | Cn1cc(-c2cnc3ccc4ccc(CS(=O)(=O)N[C@@H]5CCCC[C@H]5N)cc4c(=O)c3c2)cn1 | – |
| 13% | 67% | Cn1cc(-c2cnc3ccc4ccc(CS(=O)(=O)NCc5cnsc5)cc4c(=O)c3c2)cn1 | – |
| 0% | 24% | Cn1cc(-c2cnc3ccc4ccc(CS(=O)(=O)NCc5cccc[n+]5[O-])cc4c(=O)c3c2)cn1 | – |
| 15% | 21% | CCCNS(=O)(=O)Cc1ccc2ccc3ncc(-c4cnn(C)c4)cc3c(=O)c2c1 | – |
| 6% | 0% | CN(C)S(=O)(=O)Cc1ccc2ccc3ncc(-c4cnn(C)c4)cc3c(=O)c2c1 | – |
